Test results from article PMC5116011 (The Journal of antibiotics, 2016).
In brackets after ≈: the same amount, converted by molar mass. Read-outs that look alike come from different tables or passages of the source.

Key:
[1] = tested on: E. faecalis ATCC33186; assay: MIC, microbroth dilution in Mueller-Hinton broth; format: cell-based; details: Enterococcus faecalis, ATCC33186, read-out: MIC EF
Summary of the method: (§1)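 CLSI broth microdilution in cation-adjusted Mueller-Hinton broth. Inocula were grown from MH agar colonies in MH broth, with a final inoculum of 10^5 CFU/ml. Test compound final range was 200–0.2 µg/ml, incubated 37°C for 18–20 h. MIC was the lowest concentration preventing visible growth. Runs were at least duplicate, and the mean MIC was reported.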

[2] = tested on: S. pyogenes ATCC700294; assay: MIC, microbroth dilution in Mueller-Hinton broth; format: cell-based; details: Streptococcus pyogenes, ATCC700294, read-out: MIC SPy
Summary of the method: as §1

[3] = tested on: S. pneumoniae R6; assay: MIC, microbroth dilution in Mueller-Hinton broth; format: cell-based; details: Streptococcus pneumoniae, R6, read-out: MIC SP
Summary of the method: as §1

[4] = tested on: B. anthracis sterne; assay: microbe, parasite or virus in culture; format: cell-based; details: Bacillus anthracis, read-out: MIC BA
[5] = tested on: B. subtilis ATCC23857; assay: MIC, microbroth dilution in Mueller-Hinton broth; format: cell-based; details: Bacillus subtilis, ATCC23857, read-out: MIC BS
Summary of the method: as §1

[6] = tested on: S. aureus -ATCC29213 (MSSA); assay: MIC, microbroth dilution in Mueller-Hinton broth; format: cell-based; details: Staphylococcus aureus, read-out: MIC MSSA
Summary of the method: as §1

[7] = tested on: S. aureus NRS 70 (MRSA); assay: MIC, microbroth dilution in Mueller-Hinton broth; format: cell-based; details: Staphylococcus aureus, MRSA|NRS70, read-out: MIC MRSA
Summary of the method: as §1

[8] = tested on: E. coli BW25113; assay: MIC, microbroth dilution in Mueller-Hinton broth; format: cell-based, Escherichia coli; details: for MIC EC MH+BP/CCCP / MIC EC +: E. coli BW25113; for MIC EC MH+BP/CCCP: MH broth with 30 µg/ml 2,2′-bipyridyl and 50 µg/ml CCCP; for MIC EC +: with clavulanic acid (6µg/ml); for MIC: Escherichia coli, BW25113, read-out: MIC EC, E. coli BW25113, Mueller-Hinton broth (Table 2)
[9] = tested on: E. coli BW25113 ΔtolC derivative JW5503-1; assay: MIC, microbroth dilution in Mueller-Hinton broth; format: cell-based, Escherichia coli; details: for MIC: Escherichia coli
[10] = tested on: P. vulgaris ATCC 33420; assay: MIC, microbroth dilution in Mueller-Hinton broth; format: cell-based; details: Proteus vulgaris, ATCC33420, read-out: MIC PV
[11] = tested on: P. mirabilis ATCC 25933; assay: MIC, microbroth dilution in Mueller-Hinton broth; format: cell-based; details: Proteus mirabilis, ATCC25933, read-out: MIC PM
[12] = tested on: P. aeruginosa PA01; assay: MIC, microbroth dilution in Mueller-Hinton broth; format: cell-based, Pseudomonas aeruginosa; details: for MIC PA MH+BP/CCCP / MIC PA +: P. aeruginosa PA01; for MIC PA MH+BP/CCCP: MH broth with 30 µg/ml 2,2′-bipyridyl and 50 µg/ml CCCP; for MIC PA +: with clavulanic acid (6µg/ml); for MIC: Pseudomonas aeruginosa
[13] = tested on: E. coli BW25113 ΔampC derivative JW4111-2; format: cell-based, Escherichia coli; details: for MIC: Escherichia coli, BW25113, read-out: MIC ECΔampC −
[14] = BW25113, read-out: MIC ECΔtolC MH
[15] = BW25113, read-out: MIC ECΔtolC MH+BP

| Structure (SMILES) | MIC [1] | MIC [2] | MIC [3] | MIC [4] | MIC [5] | MIC [6] | MIC [7] | MIC EC MH+BP/CCCP [8] | MIC EC + [8] | MIC [8] | MIC ([9]; BW25113, read-out: MIC ECΔtolC) | MIC [9, 14] | MIC [9, 15] | MIC [10] | MIC [11] | MIC PA MH+BP/CCCP [12] | MIC PA + [12] | MIC ([12]; PA01, read-out: MIC PA) | MIC ([12]; PA01, read-out: MIC PA MH) | MIC ([12]; PA01, read-out: MIC PA MH+BP) | further results |
| --- | --- | --- | --- | --- | --- | --- | --- | --- | --- | --- | --- | --- | --- | --- | --- | --- | --- | --- | --- | --- | --- |
| CC(C)CC1NC(=O)C(C(=O)NC(C(=O)NC2C(=O)N3C2SC(C)(C)C3C(=O)O)c2ccccc2)=C1O (stereo not drawn) [Compound 1903] | 25 µg/mL (≈ 47.1 µM) | 0.39 µg/mL (≈ 0.735 µM) | 0.39 µg/mL (≈ 0.735 µM) | 3.13 µg/mL (≈ 5.9 µM) | 1.56 µg/mL (≈ 2.94 µM) | 0.78 µg/mL (≈ 1.47 µM) | 25 µg/mL (≈ 47.1 µM) | 12.5 µg/mL (≈ 23.6 µM) | 12.5 µg/mL | 50 µg/mL (≈ 94.2 µM) | 6.25 µg/mL (≈ 11.8 µM) | 6.2 µg/mL (≈ 11.7 µM) | 1.56 µg/mL (≈ 2.94 µM) | 25 µg/mL (≈ 47.1 µM) | 12.5 µg/mL (≈ 23.6 µM) | 1.56 µg/mL (≈ 2.94 µM) | 6.25 µg/mL | 12.5 µg/mL (≈ 23.6 µM) | 12.5 µg/mL (≈ 23.6 µM) | 12.5 µg/mL (≈ 23.6 µM) | MIC ECΔtolC MH+CCCP ([9]; E. coli BW25113 ΔtolC JW5503-1, MH broth containing 50 µg/ml CCCP): 1.56 µg/mL (≈ 2.94 µM); MIC ([12]; PA01, read-out: MIC PA MH+CCCP): 3.13 µg/mL (≈ 5.9 µM); MIC ([12]; PA01, read-out: MIC PA −): 12.5 µg/mL (≈ 23.6 µM); MIC [13]: 6.25 µg/mL (≈ 11.8 µM); MIC ECΔampC + [13]: 1.56 µg/mL |
| CC(C)(C)Oc1ccc(CC2NC(=O)C(C(=O)NC(C(=O)NC3C(=O)N4C3SC(C)(C)C4C(=O)O)c3ccccc3)=C2O)cc1 (stereo not drawn) [Compound 1905] | 50 µg/mL (≈ 78.5 µM) | 0.78 µg/mL (≈ 1.23 µM) | < 0.2 µg/mL | 3.13 µg/mL (≈ 4.92 µM) | 3.13 µg/mL (≈ 4.92 µM) | 0.78 µg/mL (≈ 1.23 µM) | 50 µg/mL (≈ 78.5 µM) | 6.25 µg/mL (≈ 9.82 µM) | 12.5 µg/mL | 25 µg/mL (≈ 39.3 µM) | 6.25 µg/mL (≈ 9.82 µM) | 6.25 µg/mL (≈ 9.82 µM) | 1.56 µg/mL (≈ 2.45 µM) | 50 µg/mL (≈ 78.5 µM) | 25 µg/mL (≈ 39.3 µM) | 0.78 µg/mL (≈ 1.23 µM) | 12.5 µg/mL | 25 µg/mL (≈ 39.3 µM) | 25 µg/mL (≈ 39.3 µM) | 6.25 µg/mL (≈ 9.82 µM) | MIC ECΔtolC MH+BP/CCCP ([9]; {}): 0.78 µg/mL (≈ 1.23 µM); MIC ECΔtolC MH+CCCP ([9]; {}): 1.56 µg/mL (≈ 2.45 µM); MIC ([12]; PA01, read-out: MIC PA MH+CCCP): 3.13 µg/mL (≈ 4.92 µM); MIC ([12]; PA01, read-out: MIC PA −): 25 µg/mL (≈ 39.3 µM); MIC ECΔampC + [13]: 12.5 µg/mL |
| CC(C)(C)OCC1NC(=O)C(C(=O)NC(C(=O)NC2C(=O)N3C2SC(C)(C)C3C(=O)O)c2ccccc2)=C1O (stereo not drawn) [Compound 1940] | 25 µg/mL (≈ 44.6 µM) | 0.78 µg/mL (≈ 1.39 µM) | 0.78 µg/mL (≈ 1.39 µM) | 3.13 µg/mL (≈ 5.58 µM) | 3.13 µg/mL (≈ 5.58 µM) | 1.56 µg/mL (≈ 2.78 µM) | 25 µg/mL (≈ 44.6 µM) | 12.5 µg/mL (≈ 22.3 µM) | 12.5 µg/mL | 50 µg/mL (≈ 89.2 µM) | 12.5 µg/mL (≈ 22.3 µM) | 12.5 µg/mL (≈ 22.3 µM) | 3.13 µg/mL (≈ 5.58 µM) | 50 µg/mL (≈ 89.2 µM) | 6.25 µg/mL (≈ 11.1 µM) | 6.25 µg/mL (≈ 11.1 µM) | 12.5 µg/mL | 25 µg/mL (≈ 44.6 µM) | 25 µg/mL (≈ 44.6 µM) | 12.5 µg/mL (≈ 22.3 µM) | MIC ECΔtolC MH+BP/CCCP ([9]; {}): 1.56 µg/mL (≈ 2.78 µM); MIC ECΔtolC MH+CCCP ([9]; {}): 6.25 µg/mL (≈ 11.1 µM); MIC ([12]; PA01, read-out: MIC PA MH+CCCP): 12.5 µg/mL (≈ 22.3 µM); MIC ([12]; PA01, read-out: MIC PA −): 25 µg/mL (≈ 44.6 µM); MIC [13]: 12.5 µg/mL (≈ 22.3 µM); MIC ECΔampC + [13]: 6.25 µg/mL |
| CN1CC(O)=C(C(=O)NC(C(=O)NC2C(=O)N3C2SC(C)(C)C3C(=O)O)c2ccccc2)C1=O (stereo not drawn) [Compound 2742] | 25 µg/mL (≈ 51.2 µM) | 1.56 µg/mL (≈ 3.19 µM) | 1.56 µg/mL (≈ 3.19 µM) | 6.25 µg/mL (≈ 12.8 µM) | 3.13 µg/mL (≈ 6.41 µM) | 1.56 µg/mL (≈ 3.19 µM) | 100 µg/mL (≈ 205 µM) | 12.5 µg/mL (≈ 25.6 µM) | 25 µg/mL | 100 µg/mL (≈ 205 µM) | 12.5 µg/mL (≈ 25.6 µM) | 12.5 µg/mL (≈ 25.6 µM) | 6.25 µg/mL (≈ 12.8 µM) | 100 µg/mL (≈ 205 µM) | 6.25 µg/mL (≈ 12.8 µM) | 6.25 µg/mL (≈ 12.8 µM) | 12.5 µg/mL | 25 µg/mL (≈ 51.2 µM) | 25 µg/mL (≈ 51.2 µM) | 12.5 µg/mL (≈ 25.6 µM) | MIC ECΔtolC MH+BP/CCCP ([9]; {}): 1.56 µg/mL (≈ 3.19 µM); MIC ECΔtolC MH+CCCP ([9]; {}): 6.25 µg/mL (≈ 12.8 µM); MIC ([12]; PA01, read-out: MIC PA MH+CCCP): 12.5 µg/mL (≈ 25.6 µM); MIC ([12]; PA01, read-out: MIC PA −): 25 µg/mL (≈ 51.2 µM); MIC [13]: 25 µg/mL (≈ 51.2 µM); MIC ECΔampC + [13]: 12.5 µg/mL |
